Values after ≈ are worked out from the molar mass of the structure shown. Active and inactive are the calls of the source.
Legend:
Mus musculus [1] = assay: Drug level in Mycobacterium tuberculosis infected BALB/c mouse model at 31 to 50000 mg/kg, po; format: ADME, organism-based; design: dose 31-50000 mg/kg, route oral; conditions: in vivo
[2] = test system: Mycobacterium tuberculosis; assay: Bactericidal activity in Mycobacterium tuberculosis H37Rv on day 1; format: functional, organism-based
In short: (§1)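 H37Rv broth cultures were incubated with a range of drug concentrations. Viable CFU were counted by plating on Middlebrook 7H11 agar after 1, 7 and 14 days. Bactericidal effect is calculated against the initial inoculum before drug addition, as the mean of triplicates.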

[3] = Half life in BALB/c mouse at 5 to 1000 mg/kg, po; format: ADME, organism-based; design: dose 5-1000 mg/kg, route oral; conditions: in vivo
In short: (§2)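 Uninfected mice received single ascending oral gavage doses as suspensions in 0.25% (wt/vol) carboxymethylcellulose at 10 ml/kg. Plasma was taken by retro-orbital puncture from 0.08 to 50 h after dosing, with 3 animals per time point. Drug was measured by HPLC-UV or LCMS, and parameters were derived by noncompartmental analysis.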

[4] = test system: Mycobacterium tuberculosis; assay: Reduction of Mycobacterium tuberculosis H37Rv in orally dosed BALB/c mouse lung; format: functional
In short: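 BALB/c mice were infected by low-dose aerosol with H37Rv. Oral dosing started 4 weeks later and ran for 4 weeks (3 weeks for one agent), using fractionated regimens with 3 mice per regimen and saline controls. Lungs were homogenized 24 h after the end of treatment and plated on 7H11 agar with 10% ADC at 37°C in 5% CO2 for 3 weeks. The read-out is log10 CFU/lung.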

[5] = test system: Mycobacterium tuberculosis; assay: Ratio of fraction Cmax in Mycobacterium tuberculosis infected BALB/c mouse to MIC in Mycobacterium tuberculosis infected BALB/c mouse model at 31 to 50000 mg/kg, po; format: functional; conditions: dose mg/kg 31-50000
In short: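 Unbound peak plasma level was divided by broth MIC. […] It was converted to free drug by a Boltzman fit of equilibrium-dialysis mouse plasma binding. Values for the fractionated regimens given to aerosol-infected mice were estimated from the dose–fCmax/MIC relationship.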

[6] = Cmax in BALB/c mouse at 5 to 1000 mg/kg, po; format: ADME, organism-based; design: dose 5-1000 mg/kg, route oral; conditions: in vivo; in short: as §2
[7] = Fraction unbound ligand in mouse plasma at 0.01 to 50 mg/litre; format: ADME, cell-free
In short: (§3)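 Mouse plasma protein binding was measured by equilibrium dialysis across cellulose acetate membranes (12,000 to 14,000 MW cutoff). Drug was quantified by HPLC-UV or LCMS. Each concentration was run in duplicate and the mean reported.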

[8] = test system: Mycobacterium tuberculosis; assay: Bactericidal activity in Mycobacterium tuberculosis H37Rv on day 14; format: functional, organism-based; in short: as §1
[9] = AUC(0-infinity) in BALB/c mouse at 5 to 1000 mg/kg, po; format: ADME, organism-based; design: dose 5-1000 mg/kg, route oral; conditions: plasma; in short: as §2
[10] = test system: Mycobacterium tuberculosis; assay: Antimicrobial activity against Mycobacterium tuberculosis […] on day 7; format: functional; in short: as §1
[11] = test system: Mycobacterium tuberculosis; assay: Antimicrobial activity against Mycobacterium tuberculosis H37Rv in 7H9 broth; format: functional
In short: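 Broth microdilution against H37Rv over 256 to 0.01 mg/liter. MIC is the lowest concentration with no visible turbidity.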

[12] = test system: Mycobacterium tuberculosis; assay: Antimicrobial activity against Mycobacterium tuberculosis H37Rv infected in mouse J774A.1 macrophages; format: functional
In short: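 J774A.1 macrophages were infected with H37Rv (MOI 1:8, macrophage:bacilli) and exposed to drug at 32 to 0.5 mg/liter for 3 days. Intracellular MIC is the minimal concentration giving a static effect after 3 days. Efficacy is the log10 CFU/ml reduction over the assay period.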

[13] = test system: Mycobacterium tuberculosis; assay: Bactericidal activity in Mycobacterium tuberculosis H37Rv on day 7; format: functional; in short: as §1
[14] = Ratio of fraction AUC in Mycobacterium tuberculosis infected BALB/c mouse to MIC in Mycobacterium tuberculosis infected BALB/c mouse model at 31 to 50000 mg/kg, po; format: functional; conditions: dose mg/kg 31-50000
In short: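 Estimated from oral single-ascending-dose PK in uninfected BALB/c mice (gavage, 0.25% CMC suspension; plasma sampled 0.08–50 h, 3 mice/time point; HPLC-UV/LCMS). Total AUC0-∞ was made unbound using a protein-binding fit from mouse-plasma equilibrium dialysis, then divided by broth MIC over 576 h/24 h (SPX: 432 h/24 h). Values were interpolated from dose relationships for dose-fractionation regimens in aerosol-infected mice.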

Mus musculus [15] = assay: Drug level in Mycobacterium tuberculosis infected BALB/c mouse model at 38 to 19000 mg/kg, po; format: ADME, organism-based; design: dose 38-19000 mg/kg, route oral; conditions: in vivo
[16] = AUC(0-infinity) in BALB/c mouse at 6 to 400 mg/kg, po; format: ADME, organism-based; design: dose 6-400 mg/kg, route oral; conditions: plasma; in short: as §2
[17] = Cmax in BALB/c mouse at 6 to 400 mg/kg, po; format: ADME, organism-based; design: dose 6-400 mg/kg, route oral; conditions: in vivo; in short: as §2
Plasma = assay: Fraction unbound ligand in mouse plasma at 0.01 to 10 mg/litre; format: ADME, cell-free; in short: as §3
[18] = Half life in BALB/c mouse at 37.5 to 2400 mg/kg, po; format: ADME, organism-based; design: dose 37.5-2400 mg/kg, route oral; conditions: in vivo
[19] = Cmax in BALB/c mouse at 37.5 to 2400 mg/kg, po; format: ADME, organism-based; design: dose 37.5-2400 mg/kg, route oral; conditions: in vivo; in short: as §2
[20] = AUC(0-infinity) in BALB/c mouse at 37.5 to 2400 mg/kg, po; format: ADME, organism-based; design: dose 37.5-2400 mg/kg, route oral; conditions: plasma; in short: as §2
[21] = Ratio of fraction Cmax in Mycobacterium tuberculosis infected BALB/c mouse to MIC in Mycobacterium tuberculosis infected BALB/c mouse model at 225 to 115000 mg/kg, po; format: ADME, organism-based; design: dose 225-115000 mg/kg, route oral; conditions: in vivo
In short: (§4)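 Free Cmax and free AUC were derived from single-dose mouse plasma PK after conversion to unbound concentrations using each agent's binding equation, then divided by the broth MIC. Values for the fractionation regimens were estimated from the dose relationship.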

[22] = Toxicity in Mycobacterium tuberculosis infected BALB/c mouse model at 225 to 115000 mg/kg, po; format: organism-based; design: dose 225-115000 mg/kg, route oral; conditions: in vivo
[23] = Ratio of fraction AUC in Mycobacterium tuberculosis infected BALB/c mouse to MIC in Mycobacterium tuberculosis infected BALB/c mouse model at 225 to 115000 mg/kg, po; format: ADME, organism-based; design: dose 225-115000 mg/kg, route oral; conditions: in vivo; in short: as §4
Mus musculus [24] = assay: Drug level in Mycobacterium tuberculosis infected BALB/c mouse model at 225 to 115000 mg/kg, po; format: ADME, organism-based; design: dose 225-115000 mg/kg, route oral; conditions: in vivo

SMILES | Activity [2] | Log10 cfu [4] | Activity [8] | log10CFU/ml [10] | MIC [11] [µg/mL] | MIC [12] [µg/mL] | Activity [13] | Cmax [19] [ng/mL] | AUC(0-inf) [20] [ng·h/mL] | other results
C[C@@H]1CN(c2c(F)c(N)c3c(=O)c(C(=O)O)cn(C4CC4)c3c2F)C[C@H](C)N1 [SPARFLOXACIN] | Active | 1.4 | Active | 3 | 0.1 (≈ 0.255 µM) | 2 (≈ 5.1 µM) | Active | – | – | T>MIC (Mus musculus [1]): 10%; half-life [3]: 9.8 h; Ratio [5]: 4; Cmax [6]: 750 ng/mL; fraction unbound [7]: 0.26; AUC(0-inf) [9]: 43000 ng·h/mL; RatioAUC/MIC [14]: 3
COc1c(N2C[C@@H]3CCCN[C@@H]3C2)c(F)cc2c(=O)c(C(=O)O)cn(C3CC3)c12 [MOXIFLOXACIN] | Active | 3.2 | Active | 3 | 0.5 (≈ 1.25 µM) | 1 (≈ 2.49 µM) | Active | – | – | T>MIC (Mus musculus [15]): 0%; AUC(0-inf) [16]: 25000 ng·h/mL; Cmax [17]: 380 ng/mL; Fu (Plasma): 0.077
CC1COc2c(N3CCN(C)CC3)c(F)cc3c(=O)c(C(=O)O)cn1c23 (configuration not stated) [OFLOXACIN] | Active | 1.5 | Active | 3 | 0.5 (≈ 1.38 µM) | 2 (≈ 5.53 µM) | Active | 1700 | 29000 | half-life [18]: 4.93 h; Ratio [21]: 1; LD50 [22]: 3000 mg/kg; RatioAUC/MIC [23]: 2; T>MIC (Mus musculus [24]): 0%
O=C(O)c1cn(C2CC2)c2cc(N3CCNCC3)c(F)cc2c1=O [CIPROFLOXACIN] | Active | – | Active | 3 | 0.5 (≈ 1.51 µM) | 4 (≈ 12.1 µM) | – | 1200 | 29000 | log10CFU/ml [13]: 3.2
